Measured values taken from ChEMBL document CHEMBL3124921, “Discovery of nitropyridine derivatives as potent HIV-1 non-nucleoside reverse transcriptase inhibitors via a structure-based core refining approach” (Eur J Med Chem, 2014).
pEC50, pIC50: −log10 of the molar value.

Legend:
[1] = Cytotoxicity against human MT4 cells assessed as growth inhibition after 5 days by MTT assay; format: cell-based
Summary of the method: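 Mock-infected MT-4 cells (6 × 10⁵ cells/mL) were run in parallel triplicate wells with serial fivefold compound dilutions added from 10× stocks and culture medium instead of virus. Viability was measured by MTT at day 5, reading absorbance at 540 and 690 nm.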

[2] = test system: Human immunodeficiency virus 2; test: Antiviral activity against HIV-2 ROD infected in human MT4 cells assessed as protection against virus-induced cytopathogenicity after 5 days by MTT assay; format: functional, organism-based; details: Human immunodeficiency virus 2, ISOLATE ROD, MT4, 120 h
Summary of the method: (§1)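 Compounds added at the start as 10× stocks to triplicate wells, then serially diluted fivefold. Virus stock at […] CCID50 was added to MT-4 cells resuspended at 6 × 10⁵ cells/mL. Viability was read by MTT reduction to formazan five days post-infection, with absorbance measured at 540 and 690 nm. EC50 is the concentration protecting against virus-induced cytopathicity.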

[3] = Selectivity index, ratio of CC50 for human MT4 cells to EC50 for HIV-1 RES056 harboring reverse transcriptase K103N/Y181C double mutant infected in human MT4 cells; format: toxicity, cell-based; details: read-out: Ratio CC50/EC50
Summary of the method: (§2)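 MT-4 cells are seeded at 6 × 10⁵ cells/mL. Serial fivefold compound dilutions go into two triplicate series, one mock-infected and one virus-infected. After 5 days, viability is read by MTT reduction to formazan, with absorbance at 540 and 690 nm. EC50 comes from infected wells and CC50 from mock-infected wells. SI = CC50/EC50.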

[4] = test system: Human immunodeficiency virus 1; test: Antiviral activity against HIV-1 RES056 harboring reverse transcriptase K103N/Y181C double mutant infected in human MT4 cells assessed as protection against virus-induced cytopathogenicity after 5 days by MTT assay; format: functional, organism-based; details: Human immunodeficiency virus 1, RES056, MT4, 120 h; summary of the method: as §2
[5] = Selectivity index, ratio of CC50 for human MT4 cells to EC50 for wild type HIV-1 3B infected in human MT4 cells; format: toxicity, cell-based; details: read-out: Ratio CC50/EC50
Summary of the method: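 HIV-1 IIIB is added at 100–300 CCID50 per well to MT-4 cells seeded at 6 × 10⁵ cells/mL. Fivefold serial compound dilutions are run in triplicate, with a parallel mock-infected series for cytotoxicity. MTT viability is read at 540 and 690 nm after 5 days. SI = CC50 (mock-infected) / EC50 (infected).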

[6] = Selectivity index, ratio of CC50 for human MT4 cells to EC50 for HIV-2 ROD infected in human MT4 cells; format: toxicity, cell-based; details: read-out: Ratio CC50/EC50; summary of the method: as §2
[7] = test system: Human immunodeficiency virus 1; test: Antiviral activity against wild type HIV-1 3B infected in human MT4 cells assessed as protection against virus-induced cytopathogenicity after 5 days by MTT assay; format: functional, organism-based; details: Human immunodeficiency virus 1, 3B, MT4, 120 h; summary of the method: as §1
[8] = target: Human immunodeficiency virus type 1 reverse transcriptase (Human immunodeficiency virus 1, UniProt Q72547); test: Inhibition of wild type HIV-1 reverse transcriptase using […] as template/primer assessed as inhibition of biotin-dUTP incorporation after 1 hr by microtiter plate ELISA reader analysis

Compound | CC50 at 120 h [1] | pEC50 [2] | selectivity ratio [3] | pEC50 [4] | selectivity ratio [5] | selectivity ratio [6] | pEC50 [7] | pIC50 [8]
Cc1cccc(C)c1Nc1cc(Nc2ccc(C#N)cc2)ncc1[N+](=O)[O-] | 12.8 µM | < 4.89 | < 1 | < 4.89 | < 1 | < 1 | < 4.89 | 
Cc1cccc(C)c1Oc1cc(Nc2ccc(C#N)cc2)ncc1[N+](=O)[O-] | 126 µM | < 3.90 | < 1 | < 3.90 | 214 | < 1 | 6.24 | 
Cc1cc(C)c(Oc2cc(Nc3ccc(C#N)cc3)ncc2[N+](=O)[O-])c(C)c1 | 69.9 µM | < 4.16 | < 1 | < 4.16 | 1250 | < 1 | 7.25 | 5.16
Cc1cc(C#N)cc(C)c1Oc1cc(Nc2ccc(C#N)cc2)ncc1[N+](=O)[O-] | 36.1 µM | < 4.44 | < 1 | < 4.44 | 339 | < 1 | 6.96 | 5.07
Cc1cc(Br)cc(C)c1Oc1cc(Nc2ccc(C#N)cc2)ncc1[N+](=O)[O-] | 12.3 µM | < 4.91 | < 1 | < 4.91 | 45 | < 1 | 6.57 | 
Cc1cc(Cl)cc(C)c1Oc1cc(Nc2ccc(C#N)cc2)ncc1[N+](=O)[O-] | 11.1 µM | < 4.96 | < 1 | < 4.96 | 70 | < 1 | 6.80 | 
COc1cccc(OC)c1Oc1cc(Nc2ccc(C#N)cc2)ncc1[N+](=O)[O-] | 319 µM | < 3.50 | < 1 | < 3.50 | 74 | < 1 | 5.37 | 
N#Cc1ccc(Nc2cc(Oc3c(Cl)cccc3Cl)c([N+](=O)[O-])cn2)cc1 | 27.7 µM | < 4.56 | < 1 | < 4.56 | 44 | < 1 | 6.21 | 
N#Cc1ccc(Nc2cc(Oc3c(Cl)cc(Cl)cc3Cl)c([N+](=O)[O-])cn2)cc1 | 16.2 µM | < 4.79 | < 1 | < 4.79 | 97 | < 1 | 6.77 | 
N#Cc1ccc(Nc2cc(Oc3c(Cl)cc([N+](=O)[O-])cc3Cl)c([N+](=O)[O-])cn2)cc1 | 26.5 µM | < 4.58 | < 1 | < 4.58 | 2 | < 1 | 4.77 | 
N#Cc1ccc(Nc2cc(Oc3c(Br)cc(Br)cc3Br)c([N+](=O)[O-])cn2)cc1 | 7.49 µM | < 5.13 | < 1 | < 5.13 | 65 | < 1 | 6.96 | 
Cc1cc(Br)c(Oc2cc(Nc3ccc(C#N)cc3)ncc2[N+](=O)[O-])c(Br)c1 | 23.6 µM | < 4.63 | < 1 | < 4.63 | 691 | < 1 | 7.47 | 4.98
N#Cc1ccc(Nc2cc(Oc3c(F)cc(F)cc3F)c([N+](=O)[O-])cn2)cc1 | 3.54 µM | < 5.45 | < 1 | < 5.45 | 5 | < 1 | 6.14 | 
Cc1cc(C)c(Nc2cc(Nc3ccc(C#N)cc3)ncc2[N+](=O)[O-])c(C)c1 | 262 µM | < 3.58 | < 1 | < 3.58 | 9 | < 1 | 4.52 | 
Cc1cc(Br)c(Nc2cc(Nc3ccc(C#N)cc3)ncc2[N+](=O)[O-])c(Br)c1 | 167 µM | < 3.78 | < 1 | < 3.78 | 43 | < 1 | 5.41 | 
N#Cc1ccc(Nc2cc(Nc3c(F)cc(Br)cc3Br)c([N+](=O)[O-])cn2)cc1 | 149 µM | < 3.83 | < 1 | < 3.83 | 49 | < 1 | 5.52 | 
Cc1ccc(Nc2cc(Oc3c(C)cc(C#N)cc3C)c([N+](=O)[O-])cn2)cc1 | 207 µM | < 3.68 | < 1 | < 3.68 | < 1 | < 1 | < 3.68 | 
Cc1cc(C#N)cc(C)c1Oc1cc(Nc2ccc([N+](=O)[O-])cc2)ncc1[N+](=O)[O-] | 141 µM | < 3.85 | < 1 | < 3.85 | 200 | < 1 | 6.14 | 
CC(C)Nc1cccnc1N1CCN(C(=O)c2cc3cc(NS(C)(=O)=O)ccc3[nH]2)CC1 [DELAVIRDINE] | > 36.2 µM |  | < 1 | < 4.44 | > 71 |  | 6.29 | 
O=C1Nc2ccc(Cl)cc2[C@@](C#CC2CC2)(C(F)(F)F)O1 [EFAVIRENZ] | > 6.34 µM |  | > 21 | 6.49 | > 1110 |  | 8.24 | 
Cc1ccnc2c1NC(=O)c1cccnc1N2C1CC1 [NEVIRAPINE] | > 15 µM |  |  | 5.39 |  |  |  | 
Cc1cn([C@H]2C[C@H](N=[N+]=[N-])[C@@H](CO)O2)c(=O)[nH]c1=O [ZIDOVUDINE] | > 93.5 µM | 7.92 | > 5960 | 7.80 | > 12500 | > 7720 |  | 
